# Biological target: T1, D(4) dopamine receptor (Homo sapiens, UniProt P21917)
# T1 sequence (P21917 whole entry): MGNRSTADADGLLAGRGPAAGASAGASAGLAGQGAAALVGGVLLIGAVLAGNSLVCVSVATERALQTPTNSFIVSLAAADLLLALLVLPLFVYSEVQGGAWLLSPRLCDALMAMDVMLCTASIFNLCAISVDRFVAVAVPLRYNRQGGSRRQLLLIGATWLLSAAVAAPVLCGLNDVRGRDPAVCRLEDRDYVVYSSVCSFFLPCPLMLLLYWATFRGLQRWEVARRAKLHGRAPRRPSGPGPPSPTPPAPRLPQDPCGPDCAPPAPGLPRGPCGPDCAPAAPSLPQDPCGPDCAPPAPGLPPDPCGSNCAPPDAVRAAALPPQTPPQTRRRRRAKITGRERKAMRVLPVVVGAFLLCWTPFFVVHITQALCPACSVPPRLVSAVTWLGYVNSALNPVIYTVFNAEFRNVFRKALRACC
# Experiment: Affinity was evaluated by inhibition of [3H]-spiperone binding to COS cells transfected with human dopamine D-4 receptor
# Type: cell-based
# Summary of the method: (§1)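 Membranes from COS-7 cells transfected with human D-4 or D-2(long) receptor; [3H]spiperone binding inhibited in presence of sodium chloride. Ki averaged from two experiments.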
row,Ki,Compound
1,2 nM,CN1CCN(C2=Cc3ccccc3Oc3ccccc32)CC1
2,300 nM,C/C=C1/c2ccccc2C=C(N2CCN(C)CC2)c2ccccc21
3,4.9 nM,CN1CCN(C2=Nc3ccccc3Oc3ccc(Cl)cc32)CC1 [LOXAPINE]
4,2700 nM,CC(C)=C1c2ccccc2C=C(N2CCN(C)CC2)c2ccccc21
5,23 nM,CN1CCN(C2=Nc3cc(Cl)ccc3Oc3ccccc32)CC1 [ISOLOXAPINE]
6,0.54 nM,CN1CCN(C2=Cc3ccccc3Oc3ccc(Cl)cc32)CC1
7,12 nM,CC1c2ccccc2C=C(N2CCN(C)CC2)c2ccccc21 (stereo unspecified)
8,2900 nM,CN1CCN(C2=Cc3cc(Cl)ccc3Cc3ccccc32)CC1
9,0.9 nM,CN1CCN(C2=Cc3cc(Cl)ccc3Oc3ccccc32)CC1
10,47 nM,C=C1c2ccccc2C=C(N2CCN(C)CC2)c2ccccc21
11,930 nM,CC(C)=C1c2ccc(Cl)cc2C=C(N2CCN(C)CC2)c2ccccc21

# System: not listed separately
# Experiment: Ratio between Ki values of D2 and S-2A receptors
row,Ratio,Compound
1,5,CN1CCN(C2=Cc3ccccc3Oc3ccccc32)CC1
2,7.4,C/C=C1/c2ccccc2C=C(N2CCN(C)CC2)c2ccccc21
3,1.2,CC(C)=C1c2ccccc2C=C(N2CCN(C)CC2)c2ccccc21
4,0.8,CN1CCN(C2=Cc3ccccc3Oc3ccc(Cl)cc32)CC1
5,3,CN1CCN(C2=Cc3cc(Cl)ccc3Oc3ccccc32)CC1
6,5.2,C=C1c2ccccc2C=C(N2CCN(C)CC2)c2ccccc21
7,3,CC(C)=C1c2ccc(Cl)cc2C=C(N2CCN(C)CC2)c2ccccc21

# Biological target: 5-hydroxytryptamine receptor 2A (Rattus norvegicus, UniProt P14842)
# Sequence (P14842 whole entry): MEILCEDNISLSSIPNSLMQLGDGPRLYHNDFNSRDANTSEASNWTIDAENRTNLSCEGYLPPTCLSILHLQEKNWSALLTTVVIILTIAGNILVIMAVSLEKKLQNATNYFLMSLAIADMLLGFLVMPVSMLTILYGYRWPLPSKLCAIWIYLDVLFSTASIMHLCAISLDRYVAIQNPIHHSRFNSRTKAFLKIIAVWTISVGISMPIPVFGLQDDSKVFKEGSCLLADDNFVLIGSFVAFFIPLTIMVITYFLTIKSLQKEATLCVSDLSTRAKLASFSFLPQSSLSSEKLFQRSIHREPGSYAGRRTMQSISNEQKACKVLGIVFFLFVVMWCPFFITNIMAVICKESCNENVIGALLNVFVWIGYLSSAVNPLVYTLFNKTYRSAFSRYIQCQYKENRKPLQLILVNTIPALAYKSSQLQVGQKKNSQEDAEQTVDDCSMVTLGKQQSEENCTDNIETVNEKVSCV
# Experiment: Affinity was evaluated by inhibition of [125I]LSD binding to NIH 3T3 cells transfected with cloned rat 5-hydroxytryptamine 2A receptor
# Type: cell-based, NIH3T3
# Summary of the method: (§2)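 Membranes from confluent GF-6 and P0 cell monolayers, homogenized in ice-cold 0.32 M sucrose, spun at 44 000g, stored at -80°C in 50 mM Tris-HCl pH 7.6. Triplicate tubes held 5 nM [125I]LSD (stock), test compound at 10^-9 to 10^-5 M final and 1–5 μg protein. Nonspecific binding was defined with 10 μM mesulergine.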
row,Ki,Compound
1,4 nM,CN1CCN(C2=Cc3ccccc3Oc3ccccc32)CC1
2,98 nM,C/C=C1/c2ccccc2C=C(N2CCN(C)CC2)c2ccccc21
3,250 nM,CC(C)=C1c2ccccc2C=C(N2CCN(C)CC2)c2ccccc21
4,11 nM,CN1CCN(C2=Nc3cc(Cl)ccc3Oc3ccccc32)CC1 [ISOLOXAPINE]
5,3 nM,CN1CCN(C2=Cc3ccccc3Oc3ccc(Cl)cc32)CC1
6,47 nM,CC1c2ccccc2C=C(N2CCN(C)CC2)c2ccccc21 (stereo unspecified)
7,3 nM,CN1CCN(C2=Cc3cc(Cl)ccc3Cc3ccccc32)CC1
8,3 nM,CN1CCN(C2=Cc3cc(Cl)ccc3Oc3ccccc32)CC1
9,11 nM,C=C1c2ccccc2C=C(N2CCN(C)CC2)c2ccccc21
10,230 nM,CC(C)=C1c2ccc(Cl)cc2C=C(N2CCN(C)CC2)c2ccccc21

# Biological target: D(1A) dopamine receptor (Rattus norvegicus, UniProt P18901)
# Sequence (P18901 whole entry): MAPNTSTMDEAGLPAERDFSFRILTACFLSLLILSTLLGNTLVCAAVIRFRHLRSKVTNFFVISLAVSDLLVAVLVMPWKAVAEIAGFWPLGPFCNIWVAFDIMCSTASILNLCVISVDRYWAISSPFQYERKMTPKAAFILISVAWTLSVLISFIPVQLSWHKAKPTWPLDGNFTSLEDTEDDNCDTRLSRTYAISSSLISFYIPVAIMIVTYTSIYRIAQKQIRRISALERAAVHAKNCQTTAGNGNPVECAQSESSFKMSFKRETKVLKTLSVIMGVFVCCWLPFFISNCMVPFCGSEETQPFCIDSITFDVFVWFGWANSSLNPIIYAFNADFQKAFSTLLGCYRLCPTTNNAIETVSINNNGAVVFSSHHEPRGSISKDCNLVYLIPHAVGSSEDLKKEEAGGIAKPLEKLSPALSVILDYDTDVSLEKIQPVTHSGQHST
# Experiment: Affinity was evaluated as inhibition constant for dopamine receptor D1 using [3H]-SCH- 23390 as radioligand
row,Ki,Compound
1,68 nM,C/C=C1/c2ccccc2C=C(N2CCN(C)CC2)c2ccccc21
2,120 nM,CC(C)=C1c2ccccc2C=C(N2CCN(C)CC2)c2ccccc21
3,16 nM,CC1c2ccccc2C=C(N2CCN(C)CC2)c2ccccc21 (stereo unspecified)
4,4.7 nM,C=C1c2ccccc2C=C(N2CCN(C)CC2)c2ccccc21
5,98 nM,CC(C)=C1c2ccc(Cl)cc2C=C(N2CCN(C)CC2)c2ccccc21

# Biological target: T2, Serotonin 3 (5-HT3) receptor (Rattus norvegicus, UniProt P35563+Q9JJ16)
# T2 sequence (P35563 whole entry): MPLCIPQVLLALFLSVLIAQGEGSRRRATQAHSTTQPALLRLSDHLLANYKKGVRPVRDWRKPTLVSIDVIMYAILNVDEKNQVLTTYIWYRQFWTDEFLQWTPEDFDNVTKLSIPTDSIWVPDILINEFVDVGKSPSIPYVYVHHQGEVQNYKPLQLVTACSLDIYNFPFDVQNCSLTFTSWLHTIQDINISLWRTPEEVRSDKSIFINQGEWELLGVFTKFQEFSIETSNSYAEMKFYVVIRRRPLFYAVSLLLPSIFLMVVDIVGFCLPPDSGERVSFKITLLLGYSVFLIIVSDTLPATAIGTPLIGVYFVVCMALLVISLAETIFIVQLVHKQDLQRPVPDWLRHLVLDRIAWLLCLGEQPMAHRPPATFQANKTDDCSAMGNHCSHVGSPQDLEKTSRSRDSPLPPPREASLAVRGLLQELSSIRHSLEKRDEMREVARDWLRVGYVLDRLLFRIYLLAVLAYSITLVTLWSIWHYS
# T2 sequence (Q9JJ16 whole entry): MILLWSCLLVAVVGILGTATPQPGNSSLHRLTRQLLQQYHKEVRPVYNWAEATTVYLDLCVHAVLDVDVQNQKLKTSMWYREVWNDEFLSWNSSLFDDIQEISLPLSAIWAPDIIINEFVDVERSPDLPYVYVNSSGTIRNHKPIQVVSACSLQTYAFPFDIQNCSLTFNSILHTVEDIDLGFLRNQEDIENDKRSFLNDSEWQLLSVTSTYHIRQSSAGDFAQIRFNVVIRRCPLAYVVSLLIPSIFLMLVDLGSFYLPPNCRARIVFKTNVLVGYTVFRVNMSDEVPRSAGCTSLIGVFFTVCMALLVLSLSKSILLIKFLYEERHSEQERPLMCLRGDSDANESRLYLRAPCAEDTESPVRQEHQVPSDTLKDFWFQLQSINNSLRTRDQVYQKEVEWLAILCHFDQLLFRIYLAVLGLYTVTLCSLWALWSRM
# Experiment: Affinity was evaluated by inhibition of [3H]GR-65630 binding to NG108-15 cell transfected with cloned rat 5-hydroxytryptamine 3 receptor
# Type: cell-based
row,Ki,Compound
1,41 nM,CN1CCN(C2=Cc3ccccc3Oc3ccccc32)CC1
2,35 nM,C/C=C1/c2ccccc2C=C(N2CCN(C)CC2)c2ccccc21
3,81 nM,CC(C)=C1c2ccccc2C=C(N2CCN(C)CC2)c2ccccc21
4,39 nM,CN1CCN(C2=Nc3cc(Cl)ccc3Oc3ccccc32)CC1 [ISOLOXAPINE]
5,84 nM,CN1CCN(C2=Cc3ccccc3Oc3ccc(Cl)cc32)CC1
6,120 nM,CN1CCN(C2=Cc3cc(Cl)ccc3Cc3ccccc32)CC1
7,57 nM,CN1CCN(C2=Cc3cc(Cl)ccc3Oc3ccccc32)CC1
8,31 nM,C=C1c2ccccc2C=C(N2CCN(C)CC2)c2ccccc21
9,100 nM,CC(C)=C1c2ccc(Cl)cc2C=C(N2CCN(C)CC2)c2ccccc21

# System: not listed separately
# Experiment: Ratio between Ki values of D2 and S-3 receptors
row,Ratio,Compound
1,0.51,CN1CCN(C2=Cc3ccccc3Oc3ccccc32)CC1
2,21,C/C=C1/c2ccccc2C=C(N2CCN(C)CC2)c2ccccc21
3,3.6,CC(C)=C1c2ccccc2C=C(N2CCN(C)CC2)c2ccccc21
4,0.03,CN1CCN(C2=Cc3ccccc3Oc3ccc(Cl)cc32)CC1
5,0.15,CN1CCN(C2=Cc3cc(Cl)ccc3Oc3ccccc32)CC1
6,1.8,C=C1c2ccccc2C=C(N2CCN(C)CC2)c2ccccc21
7,6.9,CC(C)=C1c2ccc(Cl)cc2C=C(N2CCN(C)CC2)c2ccccc21

# Biological target: T3, 5-hydroxytryptamine receptor 2C (Rattus norvegicus, UniProt P08909)
# T3 sequence (P08909 whole entry): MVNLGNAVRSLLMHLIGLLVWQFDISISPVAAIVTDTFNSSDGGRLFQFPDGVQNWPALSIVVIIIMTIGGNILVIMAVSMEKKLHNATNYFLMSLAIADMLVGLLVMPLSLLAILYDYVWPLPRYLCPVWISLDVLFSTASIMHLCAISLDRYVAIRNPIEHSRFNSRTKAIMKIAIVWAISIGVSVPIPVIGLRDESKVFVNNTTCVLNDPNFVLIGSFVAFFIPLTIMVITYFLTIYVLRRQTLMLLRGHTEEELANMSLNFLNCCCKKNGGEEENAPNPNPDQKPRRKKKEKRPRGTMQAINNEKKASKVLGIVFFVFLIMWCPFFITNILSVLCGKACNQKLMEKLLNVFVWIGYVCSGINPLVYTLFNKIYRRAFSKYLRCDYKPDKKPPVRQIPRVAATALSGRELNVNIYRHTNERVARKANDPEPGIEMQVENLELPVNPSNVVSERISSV
# Experiment: Affinity was evaluated by inhibition of [125I]LSD binding to NIH 3T3 cells transfected with cloned rat 5-hydroxytryptamine 2C receptor
# Type: cell-based, NIH3T3
# Summary of the method: as §2
row,Ki,Compound
1,6 nM,CN1CCN(C2=Cc3ccccc3Oc3ccccc32)CC1
2,110 nM,C/C=C1/c2ccccc2C=C(N2CCN(C)CC2)c2ccccc21
3,390 nM,CC(C)=C1c2ccccc2C=C(N2CCN(C)CC2)c2ccccc21
4,19 nM,CN1CCN(C2=Nc3cc(Cl)ccc3Oc3ccccc32)CC1 [ISOLOXAPINE]
5,3 nM,CN1CCN(C2=Cc3ccccc3Oc3ccc(Cl)cc32)CC1
6,36 nM,CC1c2ccccc2C=C(N2CCN(C)CC2)c2ccccc21 (stereo unspecified)
7,7 nM,CN1CCN(C2=Cc3cc(Cl)ccc3Cc3ccccc32)CC1
8,6 nM,CN1CCN(C2=Cc3cc(Cl)ccc3Oc3ccccc32)CC1
9,18 nM,C=C1c2ccccc2C=C(N2CCN(C)CC2)c2ccccc21
10,370 nM,CC(C)=C1c2ccc(Cl)cc2C=C(N2CCN(C)CC2)c2ccccc21

# Biological target: D(2) dopamine receptor (Homo sapiens, UniProt P14416)
# Sequence (P14416 whole entry): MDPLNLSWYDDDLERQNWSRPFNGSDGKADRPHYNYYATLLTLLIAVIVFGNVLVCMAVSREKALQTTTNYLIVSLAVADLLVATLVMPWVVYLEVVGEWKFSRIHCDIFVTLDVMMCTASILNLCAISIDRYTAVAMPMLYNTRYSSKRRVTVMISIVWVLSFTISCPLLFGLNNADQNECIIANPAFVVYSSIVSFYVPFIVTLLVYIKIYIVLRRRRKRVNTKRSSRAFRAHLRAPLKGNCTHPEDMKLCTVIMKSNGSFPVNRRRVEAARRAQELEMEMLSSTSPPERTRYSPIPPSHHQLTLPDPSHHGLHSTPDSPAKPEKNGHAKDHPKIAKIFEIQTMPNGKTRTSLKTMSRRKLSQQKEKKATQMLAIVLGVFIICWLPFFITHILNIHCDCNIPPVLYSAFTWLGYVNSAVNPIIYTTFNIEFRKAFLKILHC
# Experiment: Affinity was evaluated by inhibition of [3H]spiperone binding to COS cells transfected with human dopamine D-2(long) receptor
# Type: cell-based
# Summary of the method: as §1
row,Ki,Compound
1,21 nM,CN1CCN(C2=Cc3ccccc3Oc3ccccc32)CC1
2,730 nM,C/C=C1/c2ccccc2C=C(N2CCN(C)CC2)c2ccccc21
3,290 nM,CC(C)=C1c2ccccc2C=C(N2CCN(C)CC2)c2ccccc21
4,2.5 nM,CN1CCN(C2=Cc3ccccc3Oc3ccc(Cl)cc32)CC1
5,8.7 nM,CN1CCN(C2=Cc3cc(Cl)ccc3Oc3ccccc32)CC1
6,57 nM,C=C1c2ccccc2C=C(N2CCN(C)CC2)c2ccccc21
7,690 nM,CC(C)=C1c2ccc(Cl)cc2C=C(N2CCN(C)CC2)c2ccccc21

# From ChEMBL document CHEMBL1127435 (J Med Chem, 1994)
